Assay results: publication PMC6899483 (ChemMedChem, 2019)
Values joined by “and” are separate entries in the source; they are usually repeats but may differ in a detail not shown here. Equal entries are not always repeated.

Legend:
Pf (3D7) = test: Plasmodium falciparum screening; format: cell-based
Outline: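 Asexual intraerythrocytic P. falciparum 3D7 grown in expired human transfusion red cells. EC50 is reported with its 95% confidence interval, and n is the number of screening replicates.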

HepG2 = test: mammalian cell growth inhibition assay; format: cell-based; conditions: Homo sapiens, HepG2, read-out: EC50 HepG2, mammalian cell counter-screen
Outline: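 HepG2 counter-screen values are EC50s, each with its number of screening replicates (n) and a 95% confidence interval.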

[1] = mouse microsomal clearance; format: in vitro ADME; conditions: mouse liver microsomes
Outline: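 Intrinsic clearance is measured in mouse liver microsomes and expressed as mL min−1 (g liver)−1.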

EC50 (Pf (3D7); Plasmodium falciparum, 3D7, read-out: EC50 Pf (3D7)): 7 nM
Mouse microsomal CLint [1]: > 50 mL min^−1 (g liver)^−1
SMILES: Cc1ccc(NC(C)(C)C(=O)Nc2ccc(F)c(Cl)c2)cc1S(=O)(=O)N1CCOCC1 [Compound 28, N-(3-chloro-4-fluorophenyl)-2-methyl-2-{[4-methyl-3-(morpholinosulfonyl)phenyl]amino}propanamide]
improvement in antimalarial potency relative to compound 1 (Pf (3D7); Pf (3D7)): ~20 fold and > 10 fold
EC50 (HepG2): > 25000 nM
